# Test results taken from ChEMBL document CHEMBL3774381, “Discovery of Novel and Orally Bioavailable Inhibitors of PI3 Kinase Based on Indazole Substituted Morpholino-Triazines” (ACS Med Chem Lett, 2015).
# Legend:
# [1] = target: Phosphatidylinositol 4,5-bisphosphate 3-kinase catalytic subunit alpha isoform (Homo sapiens, UniProt P42336); assay: Inhibition of human recombinant PI3K-alpha using phosphatidylinositol biphosphate as substrate preincubated for 15 mins followed by substrate addition measured after 60 mins by HTRF assay
# A2780 = assay: Antiproliferative activity against human A2780 cells assessed as reduction in cell viability after 48 hrs by MTT assay; assay type: functional, cell-based; conditions: A2780, 48 h
# Outline: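 Cellular EC50 was determined in the A2780 ovarian cancer line, with a coefficient of variation below 5%.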
# Cytochrome P450 3A4 [2] = target: T1, Cytochrome P450 3A4 (Homo sapiens, UniProt P08684); assay: Inhibition of CYP3A4 (unknown origin); assay type: ADME
# Cytochrome P450 2C19 [3] = target: T2, Cytochrome P450 2C19 (Homo sapiens, UniProt P33261); assay: Inhibition of CYP2C19 (unknown origin); assay type: ADME
# Outline: (§1)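 Inhibition of CYP3A4, CYP2C19 and CYP2D6 activity was screened with test compound at 10 μM.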
# Cytochrome P450 3A4 [4] = target: T1, Cytochrome P450 3A4; assay: Inhibition of CYP3A4 (unknown origin) at 10 uM; assay type: ADME; outline: as §1
# Cytochrome P450 2D6 [5] = target: T3, Cytochrome P450 2D6 (Homo sapiens, UniProt P10635); assay: Inhibition of CYP2D6 (unknown origin); assay type: ADME; outline: as §1
# [6] = Metabolic stability in mouse liver microsomes assessed as parent compound remaining at 10 uM after 2 hrs by HPLC analysis in presence of NADPH; assay type: ADME; conditions: read-out: Stability
# Outline: (§2)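 Compound was incubated with isolated human, dog or mouse liver microsomes for 2 h. Parent concentration was followed by HPLC at 0, 0.5, 1 and 2 h, and the 2 h value is reported as remaining parent.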
# Cytochrome P450 2C19 [7] = target: T2, Cytochrome P450 2C19; assay: Inhibition of CYP2C19 (unknown origin) at 10 uM; assay type: ADME; outline: as §1
# Cytochrome P450 2D6 [8] = target: T3, Cytochrome P450 2D6; assay: Inhibition of CYP2D6 (unknown origin) at 10 uM; assay type: ADME; outline: as §1
# [9] = Metabolic stability in human liver microsomes assessed as parent compound remaining at 10 uM after 2 hrs by HPLC analysis in presence of NADPH; assay type: ADME; conditions: read-out: Stability; outline: as §2
# [10] = Cmax in Swiss mouse plasma at 10 mg/kg, po after 0.16 to 8 hrs by LC-MS analysis; assay type: ADME, organism-based; set-up: dose 10 mg/kg, route oral
# Outline: (§3)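 Single oral doses of 1, 3 and 10 mpk were given to mice in a dose-ranging study, with the 3 mpk screen run in Swiss mice. Plasma tmax, Cmax, AUC and elimination t1/2 were derived from each dose group.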
# Mus musculus [11] = assay: Toxicity in Swiss mouse assessed as reduced physical activity at 30 mg/kg, po bid for 5 days; assay type: organism-based; conditions: in vivo, 120 h
# Outline: (§4)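 Swiss mice were dosed orally at 30 mpk BID for 5 consecutive days. Body weight, body temperature (hyper- or hypothermia), body coat and level of physical activity were monitored throughout.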
# [12] = Elimination half life in Swiss mouse plasma at 1 mg/kg, po after 0.16 to 8 hrs by LC-MS analysis; assay type: ADME, organism-based; conditions: read-out: beta t1/2 (converted)
# [13] = Cmax in Swiss mouse plasma at 3 mg/kg, po after 0.16 to 8 hrs by LC-MS analysis; assay type: ADME, organism-based; set-up: dose 3 mg/kg, route oral; outline: as §3
# [14] = Elimination half life in Swiss mouse plasma at 10 mg/kg, po after 0.16 to 8 hrs by LC-MS analysis; assay type: ADME, organism-based; conditions: read-out: beta t1/2 (converted); outline: as §3
# Mus musculus [15] = assay: Toxicity in Swiss mouse assessed as body weight loss at 30 mg/kg, po bid for 5 days; assay type: organism-based; conditions: in vivo, 120 h; outline: as §4
# Mus musculus [16] = assay: Toxicity in Swiss mouse assessed as changes in body coat at 30 mg/kg, po bid for 5 days; assay type: organism-based; conditions: in vivo, 120 h; outline: as §4
# [17] = AUC in Swiss mouse plasma at 3 mg/kg, po after 0.16 to 8 hrs by LC-MS analysis; assay type: ADME, organism-based; set-up: time lower 0.16 hr, dose 3 mg/kg, time upper 8 hr, route oral; outline: as §3
# [18] = AUC in Swiss mouse plasma at 1 mg/kg, po after 0.16 to 8 hrs by LC-MS analysis; assay type: ADME, organism-based; set-up: dose 1 mg/kg, time 0.16-8 hr, route oral
# [19] = Tmax in Swiss mouse plasma at 10 mg/kg, po after 0.16 to 8 hrs by LC-MS analysis; assay type: ADME, organism-based; outline: as §3
# [20] = Tmax in Swiss mouse plasma at 3 mg/kg, po after 0.16 to 8 hrs by LC-MS analysis; assay type: ADME, organism-based; outline: as §3
# Mus musculus [21] = assay: Toxicity in Swiss mouse assessed as hyperthermia at 30 mg/kg, po bid for 5 days; assay type: organism-based; conditions: in vivo, 120 h; outline: as §4
# [22] = Cmax in Swiss mouse plasma at 1 mg/kg, po after 0.16 to 8 hrs by LC-MS analysis; assay type: ADME, organism-based; set-up: dose 1 mg/kg, route oral; outline: as §3
# Mus musculus [23] = assay: Toxicity in Swiss mouse assessed as hypothermia at 30 mg/kg, po bid for 5 days; assay type: organism-based; conditions: in vivo, 120 h; outline: as §4
# [24] = Metabolic stability in dog liver microsomes assessed as parent compound remaining at 10 uM after 2 hrs by HPLC analysis in presence of NADPH; assay type: ADME, Canis lupus familiaris; conditions: read-out: Stability; outline: as §2
# [25] = AUC in Swiss mouse plasma at 10 mg/kg, po after 0.16 to 8 hrs by LC-MS analysis; assay type: ADME, organism-based; set-up: dose 10 mg/kg, time 0.16-8 hr, route oral; outline: as §3
# [26] = Tmax in Swiss mouse plasma at 1 mg/kg, po after 0.16 to 8 hrs by LC-MS analysis; assay type: ADME, organism-based; outline: as §3
# [27] = Elimination half life in Swiss mouse plasma at 3 mg/kg, po after 0.16 to 8 hrs by LC-MS analysis; assay type: ADME, organism-based; conditions: read-out: beta t1/2 (converted); outline: as §3
# T2 sequence (P33261 whole entry): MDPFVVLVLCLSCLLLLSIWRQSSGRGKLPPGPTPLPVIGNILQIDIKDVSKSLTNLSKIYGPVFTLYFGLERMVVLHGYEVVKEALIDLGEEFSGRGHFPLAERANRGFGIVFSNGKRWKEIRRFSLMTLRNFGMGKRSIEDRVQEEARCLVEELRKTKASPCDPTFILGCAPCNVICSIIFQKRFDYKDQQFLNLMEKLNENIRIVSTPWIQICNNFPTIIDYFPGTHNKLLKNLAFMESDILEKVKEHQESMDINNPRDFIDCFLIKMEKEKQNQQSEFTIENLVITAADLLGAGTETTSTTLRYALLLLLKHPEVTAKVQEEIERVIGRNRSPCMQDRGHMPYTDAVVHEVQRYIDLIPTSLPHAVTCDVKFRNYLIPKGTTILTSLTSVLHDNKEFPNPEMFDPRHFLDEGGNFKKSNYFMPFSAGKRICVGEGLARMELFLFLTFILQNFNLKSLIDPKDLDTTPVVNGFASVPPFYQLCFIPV
# Sequence of Phosphatidylinositol 4,5-bisphosphate 3-kinase catalytic subunit alpha isoform (P42336 whole entry, canonical isoform): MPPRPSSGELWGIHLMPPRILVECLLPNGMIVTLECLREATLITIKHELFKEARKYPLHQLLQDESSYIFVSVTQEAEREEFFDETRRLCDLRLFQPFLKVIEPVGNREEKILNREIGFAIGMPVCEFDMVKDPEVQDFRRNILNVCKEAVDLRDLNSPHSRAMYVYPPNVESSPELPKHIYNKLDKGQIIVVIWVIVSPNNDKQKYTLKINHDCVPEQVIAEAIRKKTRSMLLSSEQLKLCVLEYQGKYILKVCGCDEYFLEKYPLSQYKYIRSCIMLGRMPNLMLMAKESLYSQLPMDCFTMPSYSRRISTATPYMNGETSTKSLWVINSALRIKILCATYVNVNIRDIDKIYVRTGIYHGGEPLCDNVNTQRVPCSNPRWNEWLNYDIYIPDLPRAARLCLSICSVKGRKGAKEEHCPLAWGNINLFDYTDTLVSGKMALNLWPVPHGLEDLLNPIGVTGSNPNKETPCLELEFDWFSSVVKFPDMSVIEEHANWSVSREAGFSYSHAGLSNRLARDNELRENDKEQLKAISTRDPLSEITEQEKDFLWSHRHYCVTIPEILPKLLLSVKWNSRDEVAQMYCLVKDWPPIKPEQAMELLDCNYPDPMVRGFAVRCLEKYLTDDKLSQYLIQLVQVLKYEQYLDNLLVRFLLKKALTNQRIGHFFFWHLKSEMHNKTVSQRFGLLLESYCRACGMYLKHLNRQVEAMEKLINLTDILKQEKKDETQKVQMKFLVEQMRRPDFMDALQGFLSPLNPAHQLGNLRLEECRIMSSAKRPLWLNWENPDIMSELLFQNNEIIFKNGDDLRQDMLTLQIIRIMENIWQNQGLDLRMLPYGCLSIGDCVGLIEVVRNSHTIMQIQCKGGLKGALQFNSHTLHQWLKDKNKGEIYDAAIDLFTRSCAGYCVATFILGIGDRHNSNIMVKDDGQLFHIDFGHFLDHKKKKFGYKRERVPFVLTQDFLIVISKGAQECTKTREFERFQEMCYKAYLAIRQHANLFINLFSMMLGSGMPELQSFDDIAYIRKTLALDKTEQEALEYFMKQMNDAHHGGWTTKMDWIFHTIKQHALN
# T3 sequence (P10635 whole entry): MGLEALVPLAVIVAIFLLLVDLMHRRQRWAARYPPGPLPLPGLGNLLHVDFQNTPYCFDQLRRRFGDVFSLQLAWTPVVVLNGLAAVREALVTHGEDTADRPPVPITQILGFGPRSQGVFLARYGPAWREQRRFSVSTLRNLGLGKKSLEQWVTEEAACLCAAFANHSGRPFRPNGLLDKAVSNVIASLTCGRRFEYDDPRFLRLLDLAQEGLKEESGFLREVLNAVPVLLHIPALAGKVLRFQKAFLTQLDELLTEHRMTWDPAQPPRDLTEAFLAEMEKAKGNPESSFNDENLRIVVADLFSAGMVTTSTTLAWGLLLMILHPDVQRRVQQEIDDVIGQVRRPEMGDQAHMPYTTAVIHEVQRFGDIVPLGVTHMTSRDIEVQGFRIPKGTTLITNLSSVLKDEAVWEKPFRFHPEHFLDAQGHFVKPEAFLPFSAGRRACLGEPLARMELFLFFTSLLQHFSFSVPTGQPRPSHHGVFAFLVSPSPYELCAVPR
# T1 sequence (P08684 whole entry): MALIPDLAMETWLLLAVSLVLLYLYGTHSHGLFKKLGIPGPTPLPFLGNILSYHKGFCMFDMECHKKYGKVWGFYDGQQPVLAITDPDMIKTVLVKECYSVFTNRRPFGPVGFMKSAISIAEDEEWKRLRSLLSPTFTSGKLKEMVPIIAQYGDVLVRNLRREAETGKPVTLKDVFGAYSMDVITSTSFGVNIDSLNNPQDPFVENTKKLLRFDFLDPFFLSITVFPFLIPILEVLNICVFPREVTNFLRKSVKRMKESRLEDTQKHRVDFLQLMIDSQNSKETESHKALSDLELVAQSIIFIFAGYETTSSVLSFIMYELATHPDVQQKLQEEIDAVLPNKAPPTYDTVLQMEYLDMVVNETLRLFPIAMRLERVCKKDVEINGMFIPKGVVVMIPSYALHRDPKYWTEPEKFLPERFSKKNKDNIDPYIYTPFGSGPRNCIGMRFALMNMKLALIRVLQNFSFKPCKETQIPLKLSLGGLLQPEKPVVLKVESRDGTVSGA
structure (smiles),measurement,setting,value
NC(=O)CNc1nc(-c2cccc(O)c2)nc(N2CCOCC2)n1,IC50,[1],740 nM
O=C1CCN(c2nc(-c3cccc4[nH]ncc34)nc(N3CCOCC3)n2)CCN1,IC50,[1],200 nM
same,EC50,A2780,2640 nM
COC(=O)CNc1nc(-c2cccc(O)c2)nc(N2CCOCC2)n1,IC50,[1],1180 nM
CN(C)C(=O)c1cc(Oc2nc(-c3cccc4[nH]ncc34)nc(N3CCOCC3)n2)cs1,IC50,[1],100 nM
same,EC50,A2780,1400 nM
Nc1cccc(-c2nc(NCC(=O)O)nc(N3CCOCC3)n2)c1,IC50,[1],> 10000 nM
CN(C)C(=O)N1CCC(Oc2nc(-c3cccc4[nH]ncc34)nc(N3CCOCC3)n2)CC1,IC50,Cytochrome P450 3A4 [2],> 15000 nM
same,IC50,Cytochrome P450 2C19 [3],> 10000 nM
same,IC50,[1],60 nM
same,inhibition (INH),Cytochrome P450 3A4 [4],Not Active
same,IC50,Cytochrome P450 2D6 [5],> 10000 nM
same,"remaining at 2 h, 10 µM",[6],24.8%
same,EC50,A2780,720 nM
same,inhibition (INH),Cytochrome P450 2C19 [7],Not Active
same,inhibition (INH),Cytochrome P450 2D6 [8],Not Active
same,"remaining at 2 h, 10 µM",[9],80.7%
NC(=O)c1cccc(Oc2nc(-c3cccc4[nH]ncc34)nc(N3CCOCC3)n2)c1,IC50,[1],270 nM
same,EC50,A2780,3220 nM
O=C1CN(c2nc(-c3cccc4[nH]ncc34)nc(N3CCOCC3)n2)CCN1,IC50,[1],400 nM
same,EC50,A2780,3970 nM
c1ccc(Nc2nc(-c3cccc4[nH]ncc34)nc(N3CCOCC3)n2)cc1,IC50,[1],800 nM
same,EC50,A2780,3690 nM
CN(C)C(=O)CNc1nc(-c2cccc(O)c2)nc(N2CCOCC2)n1,IC50,[1],540 nM
CN(C)C(=O)CNc1nc(-c2cccc3c2CCC3O)nc(N2CCOCC2)n1 (stereo unspecified),IC50,[1],> 20000 nM
CN(C)C(=O)CNc1nc(-c2cncc(O)c2)nc(N2CCOCC2)n1,IC50,[1],1600 nM
NC(=O)c1cccc(Nc2nc(-c3cccc4[nH]ncc34)nc(N3CCOCC3)n2)c1,IC50,[1],80 nM
same,EC50,A2780,820 nM
CN(C)C(=O)CCNc1nc(-c2cccc3[nH]ncc23)nc(N2CCOCC2)n1,IC50,[1],600 nM
same,EC50,A2780,6380 nM
CN(C)C(=O)CNc1nc(-c2cccc3[nH]ncc23)nc(N2CCOCC2)n1,IC50,[1],1100 nM
CN(C)C(=O)c1sccc1Nc1nc(-c2cccc3[nH]ncc23)nc(N2CCOCC2)n1,IC50,[1],200 nM
same,EC50,A2780,1900 nM
CNc1cccc(Nc2nc(-c3cccc4[nH]ncc34)nc(N3CCOCC3)n2)c1,EC50,A2780,850 nM
CS(=O)(=O)N1CCN(C(=O)CNc2nc(-c3cccc(O)c3)nc(N3CCOCC3)n2)CC1,IC50,[1],1060 nM
CN(C)C(=O)CNc1nc(-c2cccc(C(N)=O)c2)nc(N2CCOCC2)n1,IC50,[1],> 20000 nM
CN(CC(=O)O)c1nc(-c2cccc(O)c2)nc(N2CCOCC2)n1,IC50,[1],10000 nM
CN(C)C(=O)c1ccc(Oc2nc(-c3cccc4[nH]ncc34)nc(N3CCOCC3)n2)cc1,Cmax,[10],1800 nM
same,Activity,Mus musculus [11],Non-toxic
same,half-life,[12],6.93 h
same,Cmax,[13],1240 nM
same,half-life,[14],6.87 h
same,Activity,Mus musculus [15],Non-toxic
same,IC50,Cytochrome P450 3A4 [2],> 15000 nM
same,IC50,Cytochrome P450 2C19 [3],> 10000 nM
same,IC50,[1],60 nM
same,inhibition (INH),Cytochrome P450 3A4 [4],Not Active
same,Activity,Mus musculus [16],Non-toxic
same,AUC,[17],5.25 µM·h
same,IC50,Cytochrome P450 2D6 [5],> 10000 nM
same,AUC,[18],2.12 µM·h
same,Tmax,[19],2.33 h
same,Tmax,[20],1 h
same,"remaining at 2 h, 10 µM",[6],45.6%
same,EC50,A2780,520 nM
same,inhibition (INH),Cytochrome P450 2C19 [7],Not Active
same,Activity,Mus musculus [21],Non-toxic
same,Cmax,[22],360 nM
same,inhibition (INH),Cytochrome P450 2D6 [8],Not Active
same,Activity,Mus musculus [23],Non-toxic
same,"remaining at 2 h, 10 µM",[24],83.8%
same,AUC,[25],9.79 µM·h
same,Tmax,[26],1 h
same,half-life,[27],4.86 h
same,"remaining at 2 h, 10 µM",[9],101%
COc1cccc(-c2nc(NCC(=O)O)nc(N3CCOCC3)n2)c1,IC50,[1],> 20000 nM
Nc1nc(-c2cccc(O)c2)nc(N2CCOCC2)n1,IC50,[1],680 nM
CNC(=O)CNc1nc(-c2cccc(O)c2)nc(N2CCOCC2)n1,IC50,[1],730 nM
O=C(O)CNc1nc(-c2ccccc2)nc(N2CCOCC2)n1,IC50,[1],> 20000 nM
CN(C)C(=O)[C@H]1CC[C@H](Oc2nc(-c3cccc4[nH]ncc34)nc(N3CCOCC3)n2)CC1,IC50,Cytochrome P450 3A4 [2],> 15000 nM
same,IC50,Cytochrome P450 2C19 [3],> 10000 nM
same,IC50,[1],60 nM
same,inhibition (INH),Cytochrome P450 3A4 [4],Not Active
same,IC50,Cytochrome P450 2D6 [5],> 10000 nM
same,"remaining at 2 h, 10 µM",[6],27.3%
same,EC50,A2780,680 nM
same,inhibition (INH),Cytochrome P450 2C19 [7],Not Active
same,inhibition (INH),Cytochrome P450 2D6 [8],Not Active
same,"remaining at 2 h, 10 µM",[9],99%
CN(C)C(=O)c1cccc(Nc2nc(-c3cccc4[nH]ncc34)nc(N3CCOCC3)n2)c1,IC50,[1],60 nM
same,EC50,A2780,800 nM
